Xi reactivation: reactivates the inactive X chromosome in mouse fibroblasts; XiGFP mouse fibroblasts, % GFP-positive cells imaging, 3 d; cells co-treated with 5-aza-dC sensitizer; scaled so ellipticine positive control = 100%; activation, % at 7.58 µM; 0.055% of 360,000 active; AID 743238;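 active = mean normalized replicate activation at least 10% and every replicate at or above 10%; inconclusive = only one of the two criteria met; inactive = mean below 10% and not all replicates reach 10%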
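Schedule: 3 d treatment, 15 min room-temperature fixation; system: 68-5-11 XiGFP fibroblast line; buffer or medium: DMEM plus 5-aza-dC sensitizer; control set: ellipticine 6 µM positive control; compound: one concentration, pinned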
GSIS activator: primary screen for activators of insulin secretion dependent on glucose, INS-1E cells, GLuc reporter luminescence. INS-1E GLuc reporter insulin secretion, 2-3 h. activation, % at 16.6 µM. 0.61% of 370,000 active;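 active = lowest replicate activation of at least 40%, so every replicate reaches that level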
AF4-AF9 inh: blocks AF4 peptide binding to human AF9. AlphaScreen, biotin-AF4 peptide binding to FLAG-AF9. 0.47% of 350,000 active. P42568. inhibition, % at 10 µM;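 active = every replicate reaching a set inhibition limit, whatever the replicate mean, cut at about 25% in these data; inconclusive = mean inhibition reaches that limit but some replicates miss it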
Target sequence (P42568 whole entry, looked up): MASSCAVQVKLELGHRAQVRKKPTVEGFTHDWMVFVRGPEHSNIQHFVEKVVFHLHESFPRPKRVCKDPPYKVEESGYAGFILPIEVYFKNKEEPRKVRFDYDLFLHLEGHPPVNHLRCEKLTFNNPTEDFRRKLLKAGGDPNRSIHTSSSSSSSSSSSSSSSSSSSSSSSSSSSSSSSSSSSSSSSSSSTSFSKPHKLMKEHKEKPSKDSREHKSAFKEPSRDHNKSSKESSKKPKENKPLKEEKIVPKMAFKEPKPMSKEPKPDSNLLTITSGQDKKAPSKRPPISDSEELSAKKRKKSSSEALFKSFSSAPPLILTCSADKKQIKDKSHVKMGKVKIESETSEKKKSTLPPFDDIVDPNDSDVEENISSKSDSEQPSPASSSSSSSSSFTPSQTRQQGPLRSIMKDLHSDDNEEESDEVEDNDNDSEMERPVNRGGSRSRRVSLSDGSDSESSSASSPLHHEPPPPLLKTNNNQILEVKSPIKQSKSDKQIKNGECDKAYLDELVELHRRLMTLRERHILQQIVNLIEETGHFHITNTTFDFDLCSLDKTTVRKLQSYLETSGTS
PAX8 inh HTS: inhibitors of PAX8 transcriptional activity in RMG-I cells; RMG-I TPO-luciferase reporter, SteadyGlo, 24 h; inhibition, % at 12.6 µM; 1.2% of 360,000 active; AID 652154;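 active = mean replicate inhibition at least 60% with every replicate also reaching 60%; inconclusive = only one of the two criteria is met; inactive = mean below 60% and not all replicates reaching 60%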;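 also: luciferase light reporting Pax8 driven TPO promoter activity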
PGC1a acetyl inh: lowers PGC1a acetylation signal in U2OS cells; AID 651687; inhibition, % at 15.6 µM; 0.17% of 350,000 active; AlphaScreen anti-acetyl-lysine; with virally co-expressed GCN5 acetyltransferase;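 active = every replicate shows inhibition of at least 40%; inconclusive = mean inhibition at least 40% but some replicate below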
EWS-Fli block: EWS/Fli transcriptional activity inhibition. A673 NR0B1-luciferase reporter, viability-normalised. inhibition, % at 12.6 µM. 0.67% of 350,000 active;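 active = mean inhibition of at least 50% after viability correction, with every replicate also passing that limit; inconclusive = mean reaches 50% but only one of two replicates passes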;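 also: firefly luciferase signal divided by Alamar Blue viability fluorescence both relative to DMSO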
Hits are given with their value; . = inactive; ? = inconclusive; / = no result given. Compounds with a hit are over-represented: about 2.1% of the library has one in this group of screens.

SMILES	Xi reactivation	GSIS activator	AF4-AF9 inh	PAX8 inh HTS	PGC1a acetyl inh	EWS-Fli block
COc1ccc(CN(C)C[C@@H]2Oc3c(NS(C)(=O)=O)cccc3C(=O)N([C@@H](C)CO)C[C@@H]2C)cc1	.	.	.	.	.	/
CNC[C@H]1OCCCC[C@@H](C)Oc2ccc(NS(=O)(=O)c3ccc(OC)cc3)cc2C(=O)N([C@H](C)CO)C[C@H]1C	.	.	.	.	.	.
CCOc1cc(/C=C/C(=O)Nc2ccc(C(=O)NCCN(CC)CC)cc2)ccc1OCC(C)C	.	68	31	78	/	55
O=C(N/N=C/c1cc(Br)ccc1O)c1ccncc1	.	.	?	.	.	.
CCOC(=O)c1c(C)n(CC(O)CN(CC)CC)c2cc(Br)c(OC)cc12 (centres undefined)	.	68.4	.	.	.	.
CC(C)(C)NCC(=Cc1ccccc1)C(=O)c1ccccc1	.	.	.	74	/	57
COc1cc(/C=C/C(=O)OCC(=O)N2CCCCCC2)ccc1OCC#N	.	.	.	.	.	.
CC(=O)C(C(c1ccccc1)c1c[nH]c2ccccc12)[N+](=O)[O-] (centres undefined)	.	.	.	.	.	51
O=C(Nc1cccnc1)c1cnn2c(C(F)F)cc(C3CC3)nc12	/	59.9	/	/	.	/
Cc1ccccc1OCc1nnc(SCC(=O)Nc2ccc3c(c2)oc2ccccc23)n1C	/	131	/	/	.	/
N#C/C(=C/c1ccc(-c2ccc(S(N)(=O)=O)cc2)o1)c1nc2ccccc2s1	92	.	/	.	/	/
N#CCCn1c2ccccc2c2nc3ccccc3nc21	/	40.9	/	/	.	/
O=C(NC1CCCC1)c1cccc2c1C(=O)c1ccc(/C=C/c3ccccc3)cc1S2(=O)=O	14	/	.	.	.	.
O=C(Nc1ccccc1N1CCOCC1)C1(c2ccc(Cl)cc2)CCC1	.	.	.	.	41	.
O=C(NC1CCCN(Cc2ccc(Cl)cc2)C1)c1c(F)cccc1F (centres undefined)	.	.	.	.	.	.
CNC(=O)C[C@@H]1CC[C@@H]2[C@@H](COc3ccc(NC(=O)NC(C)C)cc3C(=O)N2C)O1	.	.	/	.	.	.
CCOc1ccc(-c2nnc(SCC(=O)Nc3cc(C)on3)o2)cc1	.	.	.	.	.	65
CNC[C@@H]1Oc2ccc(NC(=O)Cn3cnnn3)cc2CC(=O)N([C@@H](C)CO)C[C@@H]1C	.	.	/	.	.	.
CC(=O)c1cccc(-c2ccnc3c2CC(C(=O)NCc2ccco2)O3)c1 (centres undefined)	.	.	.	.	.	.
C[C@@H]1CN([C@@H](C)CO)S(=O)(=O)c2ccc(-c3ccc(C#N)cc3)cc2O[C@@H]1CN(C)Cc1cccc(F)c1	.	.	.	63	.	.
O=C(Oc1c(-c2ccccc2Cl)oc2ccccc2c1=O)c1ccc(Cl)cc1	.	.	.	68	.	.
Cc1ccsc1/C=C1\SC(=S)N(CC2CCCO2)C1=O (centres undefined)	.	.	.	.	.	.
CCOCCCn1c(=N)c(S(=O)(=O)c2ccccc2)cc2c(=O)n3cc(C)ccc3nc21	.	.	26	.	/	.
N=C1/C(=C/c2cccn2-c2ccc([N+](=O)[O-])cc2)C(=O)N=C2SC=CN12	.	.	.	.	/	.
Cc1cc(NC(=O)Cc2ccccc2)nc2c1c(=O)oc1ccccc12	.	.	.	.	.	.
SMILES	Xi reactivation	GSIS activator	AF4-AF9 inh	PAX8 inh HTS	PGC1a acetyl inh	EWS-Fli block
Cc1ccc(C(=O)Nc2ccc3c(c2)CCC3)cc1	.	.	.	.	.	59
Cc1ccc(NC(=S)c2ccc3ccccc3n2)c(C)c1	.	57	.	.	.	.
C[C@H](CO)N1C[C@H](C)[C@H](CN(C)Cc2ccc(C(=O)Nc3ccccc3N)cc2)Oc2ccc(NC(=O)CCN3CCOCC3)cc2C1=O	.	.	.	/	.	.
O=[N+]([O-])c1ccc(C(O)CN2CCN(C/C=C/c3ccccc3)CC2)cc1 (centres undefined)	.	51	.	.	/	.
CCCNC(=O)C1(C)CCN(C(=O)c2cccc(C(F)(F)F)c2)C1 (centres undefined)	.	45	.	.	.	.
CCCNC(=O)N1C[C@@H]2N[C@H](C1)C2c1ccc(-c2cccc(OC)c2)cc1 (some centres undefined)	.	.	.	.	.	.
Cc1ccccc1-c1ccc([C@H]2[C@H]3CN(C(=O)NC4CCCC4)CCCCN3[C@H]2CO)cc1	.	.	.	.	.	.
C[C@@H]1CN([C@@H](C)CO)C(=O)Cc2cc(NC(=O)NC3CCCCC3)ccc2O[C@H]1CN(C)C(=O)Nc1ccc2c(c1)OCO2	.	.	.	.	.	.
C[C@H](CO)N1C[C@H](C)[C@@H](CN(C)Cc2ccc(C(F)(F)F)cc2)OCc2cn(nn2)CCCC1=O	.	.	/	.	.	.
CCOCC(=O)NC1CCc2cc(OC(=O)COCC)c(OC)c(OC)c2-c2ccc(SC)c(=O)cc21 (centres undefined)	.	.	.	91	.	53
C[C@@H]1CN([C@H](C)CO)S(=O)(=O)c2ccc(-c3ccc(C#N)cc3)cc2O[C@H]1CN(C)C	.	48	.	/	.	.
COc1ccc(S(=O)(=O)NCc2ccccn2)cc1NC(=O)c1ccc(Cl)cc1	.	.	.	.	.	.
CC(=O)Nc1cccc(-c2ccnc3c2CC(C(=O)NCc2cccs2)O3)c1 (centres undefined)	.	.	.	.	.	72.3
C[C@H](O)C#Cc1ccc2c(c1)O[C@@H](CN(C)C(=O)c1ccccc1)[C@H](C)CN([C@@H](C)CO)S2(=O)=O	.	.	.	/	.	.
COc1ccc(-c2nnn(CC(=O)c3c[nH]c4ccccc34)n2)cc1OC	/	.	/	/	.	/
COc1ccc(NC(=O)N(C)C[C@@H]2Oc3ccc(NC(=O)Cc4cn(C)c5ccccc45)cc3CC(=O)N([C@H](C)CO)C[C@H]2C)cc1	.	.	.	.	.	.
CCn1c2ccccc2c2cc(NC(=O)COc3ccccc3OC)ccc21	/	.	/	/	/	/
COc1ccc2c3c([nH]c2c1)[C@H](CO)N(C)CC31CCN(C(=O)NC(C)C)CC1	.	.	/	/	/	/
C[C@@H]1CN([C@@H](C)CO)C(=O)Cc2cc(NC(=O)C3CC3)ccc2O[C@H]1CN(C)Cc1ccc(Cl)c(Cl)c1	.	.	.	.	.	/
CC(C)CC#Cc1ccc2c(c1)O[C@H](CN(C)Cc1cccc(F)c1)[C@@H](C)CN([C@@H](C)CO)S2(=O)=O	.	.	.	/	.	62
O=C(c1cnccn1)N1CC[C@H]2[C@H](CO)Nc3ccc(C#Cc4cccnc4)cc3[C@H]21	.	.	.	.	.	.
Cc1ccc(S(=O)(=O)Nc2ccc3c(c2)C(=O)N([C@H](C)CO)C[C@@H](C)[C@H](CN(C)S(C)(=O)=O)OCCCC[C@@H](C)O3)cc1	.	.	.	.	.	.
COCC(=O)Nc1ccc2c(c1)C(=O)N(C)C[C@@H](OC)[C@@H](C)CN(C(=O)c1ccccc1F)[C@H](C)CO2	.	.	.	.	.	.

Screening results from PubChem.
